Most compounds without a hit are left out; they make up all but 3.7% or so of the library.
KCNK3 block – human KCNK3 channel inhibition, primary screen; AID 602410; O14649; CHO-KCNK3 thallium flux, FluxOR fluorescence; stronger effect = lower value; 0.84% of 340,000 active; B-score at 10 µM;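 active = B-score under library mean minus 4 SD, starting fluorescence ratio at most library mean plus 5 SD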;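 note: more negative B-score means stronger inhibition of thallium flux through KCNK3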
KCNQ1 pot – human KCNQ1 channel potentiation or activation. P51787. CHO-K1 KCNQ1, thallium flux FluxOR fluorescence; stronger effect = higher value. B-score at 10 µM. 0.35% of 310,000 active;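 active = fluorescence ratio B-score, a plate-corrected score, at least three library SD, with initial intensity B-score within 5 SD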
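assay system = KCNQ1-transfected CHO-K1 cells | medium = assay buffer with matched DMSO | probe or stimulus = depolarizing K+/Tl+ stimulus, K2SO4 and Tl2SO4 each 12.5 mM in 5x stock | dosing = single dose | incubation = dye 90 min, compound 20 min, room temperature | detection = kinetic FluxOR fluorescence, 10 s baseline plus 110 s post-stimulus | evaluation = ratio B score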
hERG protect – shields human hERG channel from block by proarrhythmic agents. Q12809. AID 1511. CHO-hERG, FluxOR thallium flux, dofetilide IC70 present. activation (rescue from dofetilide block), less the hit threshold, % at 10 µM. 0.51% of 310,000 active;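 active = activation above the mean of controls blocked by dofetilide plus 5 SD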;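 note: thallium influx through hERG after potassium depolarization seen as dye fluorescence rise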
KCNK9 block – blocks the human KCNK9 two-pore domain potassium channel. HEK293 KCNK9, FluxOR thallium flux fluorescence; stronger effect = lower value. B-score at 10 µM. 1.2% of 310,000 active. Q9NPC2;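 active = ratio B-score over 3 SD below the library mean, with starting fluorescence within 5 SD of its mean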;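 note: negative B-score means less thallium flux so channel inhibition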
Kir21 block – Kir2.1 (mouse) channel inhibition; HEK293-Kir2.1, FluxOR thallium flux fluorescence; stronger effect = lower value; 0.85% of 310,000 active; AID 1672; B-score at 10 µM; P35561;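 active = fluorescence ratio B-score at or below minus 3 SD of library scores, with starting-brightness B-score within 2 SD, cut at about -4.2 in these data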;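 note: channel flux triggered by added potassium and thallium sulfate stimulus; B-score of peak minus minimum fluorescence over baseline after thallium stimulus; more negative B-score means stronger Kir2.1 block with less thallium influx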
KCNQ1 block – blocks the human KCNQ1 potassium channel; P51787; CHO-K1 KCNQ1, FluxOR thallium flux fluorescence; stronger effect = higher value; B-score at 10 µM; 1.3% of 310,000 active; AID 2642;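 active = compounds whose thallium flux B-score, printed positive for inhibition, exceeds three library SD while starting fluorescence stays within three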;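 note: channel opened by potassium depolarization with thallium stimulus after 20 min compound exposure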
* = called active by the depositor.

Results for Cc1noc(C)c1/C=N/Nc1ccccn1 ?
KCNK3 block: inactive; KCNQ1 pot: inactive; hERG protect: 6.4*; KCNK9 block: inactive; Kir21 block: -0.25; KCNQ1 block: inactive

How did C[C@H]1CN=C(Nc2ccccc2)N1CCCC1CCCCC1 do in these assays?
KCNK3 block: inactive; KCNQ1 pot: inactive; hERG protect: -8; KCNK9 block: inactive; Kir21 block: -0.24; KCNQ1 block: inactive

Results for COc1ccc(/C=N/n2c(-c3ccccc3)n[nH]c2=S)cc1 ?
KCNK3 block: inactive; KCNQ1 pot: inactive; hERG protect: -1; KCNK9 block: inactive; Kir21 block: -0.92; KCNQ1 block: inactive

Results for CCN1CCN(C(=O)CCc2nnc(CCc3c[nH]c4ccccc34)o2)[C@@H](C)C1=O ?
KCNK3 block: inactive; KCNQ1 pot: inactive; hERG protect: -7; KCNK9 block: inactive; Kir21 block: 1.4; KCNQ1 block: inactive

What do the screens show for `Cc1ccc(NC(=O)CSc2nnc(CNC(=O)c3ccco3)n2C)cc1C`?
KCNK3 block: inactive; KCNQ1 pot: inactive; hERG protect: -7; KCNK9 block: inactive; Kir21 block: 1.1; KCNQ1 block: inactive

How did Oc1ccc2ccccc2c1/C=N/Nc1nnc(-c2ncc[nH]2)c2ccccc12 do in these assays?
KCNK3 block: inactive; KCNQ1 pot: inactive; hERG protect: -9; KCNK9 block: inactive; Kir21 block: -1.2; KCNQ1 block: 8*

How did CCC(C)NC(=S)N1CCN(C(c2ccccc2)c2ccccc2)CC1 (centres undefined) do in these assays?
KCNK3 block: inactive; KCNQ1 pot: inactive; hERG protect: -7; KCNK9 block: -7.7*; Kir21 block: 0.47; KCNQ1 block: inactive

How did C/C(=N\Nc1nc2ccccc2[nH]1)c1ccc(Cl)s1 do in these assays?
KCNK3 block: inactive; KCNQ1 pot: 11*; hERG protect: -8; KCNK9 block: inactive; Kir21 block: 1.4; KCNQ1 block: inactive

What do the screens show for `Cc1nc(N2CCN(c3ccccn3)CC2)c2c(C)c(C(=O)Nc3ccc(F)cc3Cl)sc2n1`?
KCNK3 block: inactive; KCNQ1 pot: inactive; hERG protect: -22; KCNK9 block: inactive; Kir21 block: -0.81; KCNQ1 block: inactive

What do the screens show for `CC(=O)Nc1ccc(S(=O)(=O)N(Cc2ccco2)Cc2cc3ccccc3[nH]c2=O)cc1`?
KCNK3 block: inactive; KCNQ1 pot: inactive; hERG protect: -16; KCNK9 block: inactive; Kir21 block: -1.1; KCNQ1 block: inactive

How did CC(c1ccccc1)N(CCC(c1ccccc1)C1CCOC(C)(C)C1)C(=O)c1ccco1 (centres undefined) do in these assays?
KCNK3 block: inactive; KCNQ1 pot: inactive; hERG protect: -37; KCNK9 block: inactive; Kir21 block: -6*; KCNQ1 block: 9*

Results for O=C(O)C1CCN(S(=O)(=O)c2ccc(N3CCOCC3)c([N+](=O)[O-])c2)CC1 ?
KCNK3 block: inactive; KCNQ1 pot: inactive; hERG protect: -1; KCNK9 block: inactive; Kir21 block: 0.76; KCNQ1 block: inactive

How did Cc1ccc(C2CC(c3cccs3)=NN2C(=O)CCl)cc1 (centres undefined) do in these assays?
KCNK3 block: inactive; KCNQ1 pot: inactive; hERG protect: -2; KCNK9 block: inactive; Kir21 block: -4; KCNQ1 block: inactive

How did C=CCn1c(=O)c(C(=O)NCc2ccc(Cl)cc2)c(O)c2ccccc21 do in these assays?
KCNK3 block: inactive; KCNQ1 pot: inactive; hERG protect: -9; KCNK9 block: inactive; Kir21 block: -0.97; KCNQ1 block: 7*

How did CCC(=O)N1c2ccc(S(=O)(=O)N3CCN(c4ccccc4Cl)CC3)cc2CC1C (centres undefined) do in these assays?
KCNK3 block: inactive; KCNQ1 pot: inactive; hERG protect: -11; KCNK9 block: inactive; Kir21 block: 1.2; KCNQ1 block: inactive

What do the screens show for `Clc1ccc(OCCOCCN2CCc3ccccc3C2)c(Cl)c1`?
KCNK3 block: inactive; KCNQ1 pot: inactive; hERG protect: -18; KCNK9 block: inactive; Kir21 block: -15*; KCNQ1 block: inactive

Results for O=C(NC(=S)Nc1ccc(CN2CCCCC2)cc1)c1cc2ccccc2o1 ?
KCNK3 block: inactive; KCNQ1 pot: inactive; hERG protect: -1; KCNK9 block: inactive; Kir21 block: 0; KCNQ1 block: inactive

What do the screens show for `Clc1ccc(-c2nnc(CSc3nnc(-c4cccs4)n3Cc3ccccc3)o2)cc1`?
KCNK3 block: -8.8*; KCNQ1 pot: inactive; hERG protect: -21; KCNK9 block: inactive; Kir21 block: -1.4; KCNQ1 block: 8*

High-throughput results: PubChem, Johns Hopkins Ion Channel Center
